Structures are written as SMILES. Active and inactive are the calls of the source.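 How the source made its calls, unless noted: active means mean duplicate potentiation above the buffer control mean plus 5 SD of buffer wells; inactive means the rest.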

A short description of experiment [1]: nonspecific flux increase, KCNQ1-free cells – parental CHO cells, counter-screen for KCNQ1 potentiator project (AID 493006;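 active means duplicate-averaged activation above buffer control mean plus 5 SD of those controls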). To be noted: parental CHO-K1 cells, FluxOR thallium flux, at 10 µM; hits give high values. In a few lines:
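Test system: parental CHO-K1 cells, FluxOR dye-loaded / Probe or stimulus: potassium plus thallium depolarizing stimulus, 5x stock 12.5 mM K2SO4, Tl2SO4 / Timing: overnight 37 °C plating, 90 min dye, 20 min dark compound / Measured by: kinetic thallium-flux fluorescence / Read-out: max-minus-min fluorescence over baseline, percent of buffer-to-R-L3 span / Benchmarks: buffer and R-L3 controls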

In experiment [2] the target is Potassium voltage-gated channel subfamily KQT member 1 (Homo sapiens) (UniProt P51787). Description: enhancement of KCNQ1 channel thallium flux – FluxOR thallium flux, CHO cells, duplicates, confirmation (AID 493007;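 active means potentiation averaged over duplicate wells exceeding buffer-only control mean by more than 3 SD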;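 on outcome: cells depolarized by a potassium plus thallium sulfate stimulus after compound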;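 on potentiation: 0% = buffer-only wells and 100% = R-L3 activator control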). As to conditions: KCNQ1 cell line, FluxOR thallium flux fluorescence, at 10 µM; hits give high values, % of reference activator effect, buffer zero. An outline of the steps: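 Assay system: CHO cells carrying KCNQ1 | Controls: Buffer and R-L3 controls | Schedule: FluxOR dye loading 90 min, compound exposure 20 min, room temperature | Read-out: Baseline-normalized fluorescence change, percent of buffer-to-R-L3 range | Replicates: Each compound tested in duplicate | Technique: Kinetic thallium influx fluorescence with FluxOR dye, 10 s baseline, 110 s post-stimulus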
Sequence of Potassium voltage-gated channel subfamily KQT member 1 (Homo sapiens) (P51787 whole entry, looked up): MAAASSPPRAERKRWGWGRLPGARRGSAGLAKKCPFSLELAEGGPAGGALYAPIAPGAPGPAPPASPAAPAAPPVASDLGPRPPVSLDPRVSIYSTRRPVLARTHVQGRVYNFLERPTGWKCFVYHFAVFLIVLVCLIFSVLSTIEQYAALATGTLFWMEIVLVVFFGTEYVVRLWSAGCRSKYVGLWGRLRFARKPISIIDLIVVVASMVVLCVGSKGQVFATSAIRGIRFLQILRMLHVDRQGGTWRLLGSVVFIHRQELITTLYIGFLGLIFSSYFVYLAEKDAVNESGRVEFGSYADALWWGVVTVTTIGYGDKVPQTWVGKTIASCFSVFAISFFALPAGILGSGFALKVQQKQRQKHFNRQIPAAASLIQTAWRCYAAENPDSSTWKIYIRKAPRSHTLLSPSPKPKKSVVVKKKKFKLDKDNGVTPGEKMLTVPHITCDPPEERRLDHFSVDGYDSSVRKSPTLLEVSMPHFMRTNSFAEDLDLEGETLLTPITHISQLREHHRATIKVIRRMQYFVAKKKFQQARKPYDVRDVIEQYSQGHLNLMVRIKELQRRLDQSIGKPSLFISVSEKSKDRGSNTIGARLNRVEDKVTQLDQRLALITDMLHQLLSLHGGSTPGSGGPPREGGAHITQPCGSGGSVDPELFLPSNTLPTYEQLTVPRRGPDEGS

Experiment [3] deals with Potassium voltage-gated channel subfamily KQT member 2 (Rattus norvegicus) (UniProt O88943). As to the kind of experiment: KCNQ2 thallium flux enhancement – KCNQ2-CHO-K1 cells, selectivity assay for KCNQ1 potentiator project (AID 493009).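 Further: assay conditions were tuned for KCNQ1 rather than KCNQ2 modulators; signal is max minus min fluorescence divided by baseline after thallium stimulus.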 To be noted: FluxOR thallium flux fluorescence, at 10 µM; hits give high values, scaled: buffer 0, activator control 100.
Sequence of Potassium voltage-gated channel subfamily KQT member 2 (Rattus norvegicus) (O88943 whole entry, looked up): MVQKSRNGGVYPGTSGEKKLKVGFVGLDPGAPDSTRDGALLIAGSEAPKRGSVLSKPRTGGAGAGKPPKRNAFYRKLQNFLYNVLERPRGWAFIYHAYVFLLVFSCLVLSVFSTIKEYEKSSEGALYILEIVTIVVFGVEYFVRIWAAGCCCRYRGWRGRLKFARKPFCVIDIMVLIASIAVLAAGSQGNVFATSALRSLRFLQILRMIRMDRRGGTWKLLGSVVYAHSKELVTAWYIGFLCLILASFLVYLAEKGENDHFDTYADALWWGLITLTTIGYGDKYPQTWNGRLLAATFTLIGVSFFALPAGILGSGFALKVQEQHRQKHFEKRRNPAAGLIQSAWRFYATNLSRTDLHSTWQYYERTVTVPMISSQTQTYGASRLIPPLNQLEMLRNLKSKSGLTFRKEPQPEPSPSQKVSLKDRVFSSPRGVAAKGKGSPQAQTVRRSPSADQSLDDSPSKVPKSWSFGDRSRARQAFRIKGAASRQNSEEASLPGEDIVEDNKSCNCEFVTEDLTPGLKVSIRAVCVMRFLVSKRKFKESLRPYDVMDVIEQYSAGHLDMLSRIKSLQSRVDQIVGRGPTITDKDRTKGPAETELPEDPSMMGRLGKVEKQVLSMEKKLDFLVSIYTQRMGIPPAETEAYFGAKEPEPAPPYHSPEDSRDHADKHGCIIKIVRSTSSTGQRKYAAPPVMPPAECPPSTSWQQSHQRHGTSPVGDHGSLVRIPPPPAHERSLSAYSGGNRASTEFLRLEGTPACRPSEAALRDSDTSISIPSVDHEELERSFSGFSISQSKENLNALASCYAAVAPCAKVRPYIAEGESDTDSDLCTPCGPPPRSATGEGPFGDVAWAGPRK
Experiment [4] addresses Potassium voltage-gated channel subfamily KQT member 1 (Homo sapiens) (UniProt P51787). As to the kind of experiment: KCNQ1 activators by electrophysiology – IonWorks patch clamp, KCNQ1-CHO cells, orthogonal assay for KCNQ1 potentiator project, confirmation (AID 493184;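 active means current rise at least 3 SD above the untreated control mean in each of two repeat wells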;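 on current potentiation: percent change of the same well's current before compound addition so 0% = no change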). As to conditions: automated patch clamp current, at 10 µM; hits give high values. An outline of the steps:
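Material: KCNQ1-expressing CHO cells; doses: 10 µM final, single point; probe or stimulus: voltage step from -90 mV holding to +40 mV, 2,000 ms; signal: automated voltage clamp, amphotericin B perforated patch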
For orientation: Patch clamp records ionic current or voltage across a cell membrane.

With `COc1ccc(CNC(=O)COC(=O)/C=C/c2ccc(Cl)cc2)cc1`, the outcome in experiment [1], in experiment [2], in experiment [3] and in experiment [4] was inactive.
`N#Cc1ccc(-c2nc3cc(Cl)ccc3c(=O)n2O)cc1`: the activation in experiment [1] is 189% (active). Moreover, the potentiation was 29.5% (active) in experiment [2] and 176% (active) in experiment [3]. Besides, the result in experiment [4] was inactive.
Take `O=C(NC(=S)Nc1ccc2c(c1)OCCO2)c1ccco1`: in experiment [1], the activation is 206% (active). Further, the values for the potentiation in experiment [2] and in experiment [3] were 108% (active) and 260% (active), respectively. Also, in experiment [4], the result was inactive.
As to `CC1(c2ccccc2)CC(C)(C)N2C(=O)/C(=C3\SC(=S)NC3=O)c3cccc1c32` (stereo not given), the activation in experiment [1] was 684% (active). For the same compound, the potentiation was 292% (active) in experiment [2] and 520% (active) in experiment [3]. The result in experiment [4] was inactive.
In the case of `CC(=O)OCC(=O)[C@@]1(OC(C)=O)[C@@H](C)C[C@H]2[C@@H]3C[C@H](F)C4=CC(=O)C=C[C@]4(C)[C@@]3(F)[C@@H](O)C[C@@]21C`, the result in experiment [1], in experiment [2], in experiment [3] and in experiment [4] was inactive.
On to `S=C1NC2(CCCCC2)Cc2ccccc21`, for which the outcome in experiment [1], in experiment [2], in experiment [3] and in experiment [4] was inactive.
As to `NC(=S)Nc1nc2ccccc2s1`, in experiment [1], the activation was 165% (active). The potentiation in experiment [2] was 54.5% (active); in experiment [3], 186% (active). Besides, in experiment [4], the result was inactive.
Consider `CC1(C)CC[C@]2(C(=O)O)CC[C@]3(C)C(=CCC4[C@@]5(C)CC[C@H](O)C(C)(C)C5[C@H](O)C[C@]43C)[C@@H]2C1` (stereo not given in full), for which the activation in experiment [1] is 184% (active). Moreover, the figures for the potentiation in experiment [2] and in experiment [3] were 40.5% (active) and 182% (active), respectively. The outcome in experiment [4] was inactive.
For the compound `NC(=O)c1ccccc1NC(=O)N1CCOCC1`, the result in experiment [1], in experiment [2], in experiment [3] and in experiment [4] was inactive.
As for `CCOC(=O)c1c(NC(=S)NC(=O)c2ccco2)sc2c1CCCC2`, the outcome in experiment [1], in experiment [2], in experiment [3] and in experiment [4] was inactive.
In the case of `CCOc1ccccc1NC(=O)C1CCCN(S(=O)(=O)c2ccccc2)C1` (stereo not given), the result in experiment [1], in experiment [2], in experiment [3] and in experiment [4] was inactive.
`COc1ccccc1CNC(=O)COC(=O)c1nccnc1N`: the result in experiment [1], in experiment [2], in experiment [3] and in experiment [4] was inactive.
Consider `O=C(CN1CCN(Cc2ccc(F)cc2Cl)C1=O)NCCc1ccccc1`, for which the result in experiment [1], in experiment [2], in experiment [3] and in experiment [4] was inactive.
For `Cc1ccc(SCc2[nH]nc3c2C(c2ccco2)C(C#N)=C(N)O3)cc1` (stereo not given), the outcome in experiment [1], in experiment [2], in experiment [3] and in experiment [4] was inactive.
Take `COc1ccc(N/C=C/C(=O)c2cc(OC)c(OC)c(OC)c2)cc1`: the activation in experiment [1] is 366% (active). Also, the potentiation in experiment [2] is 188% (active); in experiment [3], 365% (active). Also, the outcome in experiment [4] was inactive.
As for `COC(=O)C(C)Sc1nc2c(c(=O)n(C)c(=O)n2C)n1Cc1cccc(C)c1` (stereo not given), the outcome in experiment [1], in experiment [2], in experiment [3] and in experiment [4] was inactive.
For `CCOC(=O)c1cc(CC)sc1NC(=O)CC1Sc2ccc(C(F)(F)F)cc2NC1=O` (stereo not given), the outcome in experiment [1], in experiment [2], in experiment [3] and in experiment [4] was inactive.
For `O=C1c2ccccc2C2(c3cc(C(F)(F)F)cc(C(F)(F)F)c3)NCCN12` (stereo not given), the result in experiment [1], in experiment [2], in experiment [3] and in experiment [4] was inactive.
Take `Cc1ccc(C(=O)CC(=O)c2cc(Cl)ccc2O)cc1`: the activation in experiment [1] was 150% (active). Also, the results for the potentiation in experiment [2] and in experiment [3] were 42.5% (active) and 152% (active), respectively. The outcome in experiment [4] was inactive.
For the compound `O=c1c(Cl)c(Cl)cnn1Cc1nnc(-c2ccccc2Br)o1`, the outcome in experiment [1], in experiment [2] and in experiment [3] was inactive. For the same compound, the current potentiation in experiment [4] is 14.7% (active).
Turning to `Cc1cccc(CS(=O)(=O)c2ncc(CO)n2C)c1`, the result in experiment [1], in experiment [2], in experiment [3] and in experiment [4] was inactive.
For `CCC(Oc1ccc(Cl)cc1)C(=O)N1CC(=O)Nc2ccccc21` (stereo not given), the result in experiment [1], in experiment [2], in experiment [3] and in experiment [4] was inactive.
As for `CCOc1ccc(C(=O)N2CCCC(c3nc(-c4ccc(C)o4)no3)C2)cc1` (stereo not given), the result in experiment [1], in experiment [2], in experiment [3] and in experiment [4] was inactive.
In the case of `COc1cccc(NC(=O)c2cncs2)c1`, the outcome in experiment [1], in experiment [2], in experiment [3] and in experiment [4] was inactive.
For the compound `Cc1noc(C)c1CSc1ncnc2sc3c(c12)CCCCC3`, the activation in experiment [1] is 175% (active). Also, the potentiation was 60% (active) in experiment [2] and 178% (active) in experiment [3]. The result in experiment [4] was inactive.
With `COC(=O)C1CCCN1C(=O)COc1ccc(Br)cc1Cl` (stereo not given), the activation in experiment [1] is 206% (active). For the same compound, the potentiation in experiment [2] was 48.5% (active); in experiment [3], 198% (active). In experiment [4], the result was inactive.
As for `CCC1CCCCN1C(=S)NC(=O)c1ccc([N+](=O)[O-])cc1` (stereo not given), in experiment [1], the activation was 244% (active). The potentiation in experiment [2] is 92.5% (active); in experiment [3] it was 280% (active). Besides, the result in experiment [4] was inactive.
The matching figures for `CCOC(=O)c1c(-c2ccc(C)o2)csc1NC(=S)NC(=O)N(C)C`: 266% (active), 171% (active), 314% (active) and “inactive”.
For `CC(/C=N/n1c(-c2ccc(Cl)cc2)n[nH]c1=S)=C\c1ccco1`, the outcome in experiment [1], in experiment [3] and in experiment [4] was inactive. Also, in experiment [2], the potentiation was 28% (active).
Turning to `COc1ccc(/C=N/NC(=O)c2[nH]nc3c2CCc2ccccc2-3)cc1OC`, the activation in experiment [1] is 240% (active). The figures for the potentiation in experiment [2] and in experiment [3] were 85% (active) and 228% (active), respectively. Moreover, the result in experiment [4] was inactive.
